Reference: PMC6399515 (Insect Biochemistry and Molecular Biology, 2016)

Key:
[1] = biological target: T1, CYP6Z2 (Anopheles gambiae, UniProt A8I285); assay: biochemical
T1 sequence (A8I285 1-492): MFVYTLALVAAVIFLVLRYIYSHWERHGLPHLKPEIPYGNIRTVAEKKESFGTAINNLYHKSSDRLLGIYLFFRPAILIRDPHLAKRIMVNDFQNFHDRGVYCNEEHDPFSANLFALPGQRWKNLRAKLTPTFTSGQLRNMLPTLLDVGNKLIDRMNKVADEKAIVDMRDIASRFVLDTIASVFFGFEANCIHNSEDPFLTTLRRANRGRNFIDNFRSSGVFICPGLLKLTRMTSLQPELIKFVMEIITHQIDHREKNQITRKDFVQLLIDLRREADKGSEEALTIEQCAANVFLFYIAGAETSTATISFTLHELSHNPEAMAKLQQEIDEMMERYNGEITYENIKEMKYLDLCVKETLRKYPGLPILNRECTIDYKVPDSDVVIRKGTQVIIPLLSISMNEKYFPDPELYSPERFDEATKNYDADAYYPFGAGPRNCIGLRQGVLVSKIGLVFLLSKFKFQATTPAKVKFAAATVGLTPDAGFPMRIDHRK
T1 sequence (Q86QH5 1-679 partner): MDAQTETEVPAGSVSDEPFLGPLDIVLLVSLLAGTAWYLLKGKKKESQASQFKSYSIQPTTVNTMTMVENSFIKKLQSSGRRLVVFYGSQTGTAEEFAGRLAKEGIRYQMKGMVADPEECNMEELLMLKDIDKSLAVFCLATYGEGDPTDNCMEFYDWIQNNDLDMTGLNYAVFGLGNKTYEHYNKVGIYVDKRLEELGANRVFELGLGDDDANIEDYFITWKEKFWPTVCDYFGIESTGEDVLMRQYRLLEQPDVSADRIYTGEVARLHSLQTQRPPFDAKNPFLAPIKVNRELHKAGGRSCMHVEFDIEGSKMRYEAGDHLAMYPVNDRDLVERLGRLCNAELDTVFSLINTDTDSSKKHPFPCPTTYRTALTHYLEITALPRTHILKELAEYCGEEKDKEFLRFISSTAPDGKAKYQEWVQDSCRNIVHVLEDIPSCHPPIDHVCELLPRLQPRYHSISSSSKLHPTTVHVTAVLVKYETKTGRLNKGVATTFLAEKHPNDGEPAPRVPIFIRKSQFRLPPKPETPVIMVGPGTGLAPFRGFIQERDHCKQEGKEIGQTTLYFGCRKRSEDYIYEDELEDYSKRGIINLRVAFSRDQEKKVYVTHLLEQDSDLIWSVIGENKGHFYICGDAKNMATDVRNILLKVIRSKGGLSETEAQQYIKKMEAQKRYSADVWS
T1 sequence (Q86QH4 1-128 partner): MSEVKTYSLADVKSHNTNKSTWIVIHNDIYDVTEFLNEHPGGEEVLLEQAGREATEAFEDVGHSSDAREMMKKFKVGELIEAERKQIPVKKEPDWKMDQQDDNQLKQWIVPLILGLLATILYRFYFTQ

[2] = biological target: T2, CYP6P3 (Anopheles gambiae, UniProt Q8T632); assay: Reciprocal IC50 of CYP6P3 metabolism of PPF and permethrin; assay type: biochemical
T2 sequence (Q8T632 1-509): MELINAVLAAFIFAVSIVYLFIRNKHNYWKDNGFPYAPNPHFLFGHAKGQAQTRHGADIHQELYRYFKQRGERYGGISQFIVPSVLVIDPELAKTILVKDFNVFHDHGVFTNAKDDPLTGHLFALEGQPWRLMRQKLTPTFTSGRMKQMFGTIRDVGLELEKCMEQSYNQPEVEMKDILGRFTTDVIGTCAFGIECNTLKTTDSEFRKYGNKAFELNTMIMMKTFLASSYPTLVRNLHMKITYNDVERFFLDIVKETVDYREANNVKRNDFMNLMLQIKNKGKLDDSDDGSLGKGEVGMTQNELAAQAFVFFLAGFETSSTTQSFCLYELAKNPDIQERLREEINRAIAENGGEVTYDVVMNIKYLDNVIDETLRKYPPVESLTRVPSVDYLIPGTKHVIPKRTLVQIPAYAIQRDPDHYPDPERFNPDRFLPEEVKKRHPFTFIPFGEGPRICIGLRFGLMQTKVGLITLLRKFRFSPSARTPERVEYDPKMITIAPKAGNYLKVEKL
T2 sequence (Q86QH5 1-679 partner): T1 sequence (Q86QH5 1-679 partner)
T2 sequence (Q86QH4 1-128 partner): T1 sequence (Q86QH4 1-128 partner)
Outline: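 CYP6P3 was expressed with AgCPR in E. coli JM109 membranes, with b5 added at 10:1 b5:P450. Reactions ran at 30 °C for 90 min with shaking: 0.1 μM P450, 1.0 μM b5, 0.2 M Tris-HCl pH 7.4, 0.25 mM MgCl2, NADPH-regenerating system. PPF (0–1.6 mM) or permethrin (0–3.2 mM) was titrated against the other at fixed 20 μM. Substrate loss was read by C18 HPLC at 232 nm, triplicate controls.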

[3] = biological target: T2, CYP6P3; assay: biochemical
[4] = tested on: all mosquito P450s of the panel apart from CYP6Z2 (CYP6M2, CYP6P2, CYP6P3, CYP6P4, CYP9J5); assay: in vitro; details: Anopheles gambiae
[5] = tested on: mosquito P450s
[6] = biological target: T2, CYP6P3
[7] = tested on: CYP6P family and CYP6Z2; details: Anopheles gambiae, pH 7.4
[8] = tested on: all mosquito P450s of the panel except CYP6Z2 and CYP6P2 (CYP6M2, CYP6P3, CYP6P4, CYP9J5); assay: in vitro; details: Anopheles gambiae
[9] = tested on: An. gambiae Tiassalé strain; assay: Glass tube assay, ovary development of adult females, Tiassalé strain; assay type: in vivo, Anopheles gambiae
Outline: (§1)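 Borosilicate glass tubes were coated with PPF at 0.55, 2.75 or 5.5 mg/m2, with an acetone-only tube as control, and used the day they were made. Per concentration, two groups of fifteen 5–7-day-old females (n = 30) were acclimated 60 min, then exposed 3 min. They were held 24 h on 10% sucrose, then five days in the insectary. Ovaries were dissected and scored normal or abnormal.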

[10] = tested on: An. gambiae Kisumu strain; assay: Glass tube assay, ovary development of adult females, Kisumu strain; assay type: in vivo, Anopheles gambiae
Outline: as §1

[11] = category of inhibition of DEF metabolism
[12] = 3 min exposure, half of 5.5 mg/m^2

| SMILES | IC50 ([1]; IC50 of DEF metabolism) | IC50 [1, 11] | IC50 [2] | IC50 [3] | IC50 ([4]; pH 7.4, IC50 of DEF activity) | IC50 ([4]; pH 7.4, category of inhibition of DEF activity) | strength of inhibition relative to PPF [5] | % PPF depletion + PBO ([6]; Anopheles gambiae, pH 7.4) | PPF depletion [7] | IC50 ([8]; pH 7.4, IC50 of DEF activity) | IC50 ([8]; pH 7.4, category of inhibition of DEF metabolism) | mosquitoes sterilized ([9]; 3 min exposure to 5.5 mg/m^2) | impact on ovary development [9, 12] | mosquitoes sterilized ([10]; 3 min exposure to 5.5 mg/m^2) | mosquitoes sterilized [10, 12] | Inhibition ratio (%): reduction of PPF depletion caused by PBO [6] |
| --- | --- | --- | --- | --- | --- | --- | --- | --- | --- | --- | --- | --- | --- | --- | --- | --- |
| CC1(C)C(C=C(Cl)Cl)C1C(=O)OCc1cccc(Oc2ccccc2)c1 (mixture of isomers) [Permethrin, 3-phenoxybenzyl (1R,S)-cis,trans-3-(2,2-dichlorovinyl)-2,2-dimethylcyclopropanecarboxylate] | 13.7 µM | > 10 µM | 61.2 µM | 6.77 µM | 1 to 10 µM | 1 to 10 µM | 2–3 fold |  |  |  |  |  |  |  |  |  |
| CC(COc1ccc(Oc2ccccc2)cc1)Oc1ccccn1 (centres unmarked) [PPF, pyriproxyfen] | 2.23 µM | 1 to 10 µM | 92.7 µM | 15.8 µM |  |  |  | 8.68 ± 1.74% | 58–100% | > 10 µM | > 10 µM | 75% | no impact | completely sterilized | 76% |  |
| CCCCOCCOCCOCc1cc2c(cc1CCC)OCO2 [PBO, piperonyl butoxide] |  |  |  |  |  |  |  |  |  |  |  |  |  |  |  | 91.3% |
